# Laboratory results taken from ChEMBL document CHEMBL4229550, “An antimycobacterial pleuromutilin analogue effective against dormant bacilli” (Bioorg Med Chem, 2018).
# Legend:
# [1] = system: Mycobacterium tuberculosis; assay: Antibacterial activity against Mycobacterium tuberculosis; type: functional; conditions: read-out: MIC100
# Summary of the method: (§1)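 Mtb H37Rv grown in 7H9/OADC at 37 °C with shaking to OD600 0.5. The 0.5-OD culture is exposed aerobically to serial dilutions for 15 days at 37 °C. Resazurin (0.02% stock) is then added for 4 h at 37 °C with shaking.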
# Erythrocyte = assay: Hemolytic activity in sheep erythrocytes after 2 hrs; type: ADME, cell-based; conditions: Ovis aries
# Summary of the method: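 Washed heparinized sheep erythrocytes at 3% in buffer pH 7.4 were treated with 2–200 µg/mL for 2 h at 37 °C with gentle shaking. Triton X-100 (0.01–1%) was the positive control and PEG:H2O diluent the negative control. Released hemoglobin was read at OD540 and % hemolysis calculated against both controls.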
# [2] = Half life in Sprague-Dawley rat liver microsomes at 500 ng/ml preincubated for 5 mins followed by NADPH addition by C-MS/MS analysis; type: ADME, microsome
# [3] = system: Mycobacterium tuberculosis; assay: Bactericidal activity against replicating Mycobacterium tuberculosis H37Rv incubated for 15 days under aerobic condition by MABA; type: functional; conditions: 360 h; summary of the method: as §1
# [4] = system: Mycolicibacterium smegmatis; assay: Antibacterial activity against Mycobacterium smegmatis ATCC 607 incubated for 48 hrs under aerobic condition by MABA; type: functional; conditions: ATCC 607, 48 h, read-out: MIC100
# Summary of the method: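 Mid-log culture at OD 0.5 was incubated with serial dilutions aerobically at 37 °C for 48 h. Resazurin was then added from a 0.08% stock for 1 h. MIC100 was the lowest concentration that stayed blue; absorbance was also read at 570/600 nm.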
# [5] = system: Mycolicibacterium smegmatis; assay: Bactericidal activity against Mycobacterium smegmatis ATCC 607 incubated for 48 hrs under aerobic condition by MABA; type: functional; conditions: ATCC 607, 48 h
# Staphylococcus aureus [6] = assay: Bactericidal activity against Staphylococcus aureus incubated for 24 hrs under aerobic condition by MABA; type: functional
# Staphylococcus aureus [7] = assay: Bactericidal activity against Staphylococcus aureus ATCC 25923 incubated for 24 hrs under aerobic condition by MABA; type: functional; conditions: ATCC 25923, 24 h
# Staphylococcus aureus [8] = assay: Bactericidal activity against Staphylococcus aureus BAA 2094 incubated for 24 hrs under aerobic condition by MABA; type: functional; conditions: BAA 2094, 24 h
# Staphylococcus aureus [9] = assay: Bactericidal activity against Staphylococcus aureus BAA 1683 incubated for 24 hrs under aerobic condition by MABA; type: functional; conditions: BAA 1683, 24 h
# Staphylococcus aureus [10] = assay: Antibacterial activity against Staphylococcus aureus BAA 44 incubated for 24 hrs under aerobic condition by MABA; type: functional; conditions: BAA 44, 24 h, read-out: MIC100
# Summary of the method: (§2)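 Mid-log cultures at OD 0.5 were exposed to serial dilutions under aerobic conditions at 37 °C for 24 h. Resazurin was then added from a 0.08% stock for 1 h. MIC100 was the lowest concentration where the dye stayed blue (pink means growth). Absorbance was also read at 570 and 600 nm.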
# Enterococcus faecalis = assay: Antibacterial activity against Enterococcus faecalis ATCC 19433 incubated for 24 hrs under aerobic condition by MABA; type: functional; conditions: ATCC 19433, 24 h, read-out: MIC100; summary of the method: as §2
# Clostridioides difficile = assay: Bactericidal activity against Clostridium difficile ATCC 700057 incubated for 24 hrs […] by MABA; type: functional; conditions: ATCC 700057, 24 h
# Streptococcus pneumoniae = assay: Bactericidal activity against Streptococcus pneumoniae ATCC 6301 incubated for 24 hrs under aerobic condition by MABA; type: functional; conditions: ATCC 6301, 24 h
# Klebsiella pneumoniae = assay: Bactericidal activity against Klebsiella pneumoniae ATCC 12019 incubated for 24 hrs under aerobic condition by MABA; type: functional; conditions: ATCC 12019, 24 h
# Acinetobacter baumannii = assay: Antibacterial activity against Acinetobacter baumannii ATCC 19606 incubated for 24 hrs under aerobic condition by MABA; type: functional; conditions: ATCC 19606 = CIP 70.34 = JCM 6841, 24 h, read-out: MIC100; summary of the method: as §2
# Escherichia coli = assay: Antibacterial activity against Escherichia coli ATCC 10798 incubated for 24 hrs under aerobic condition by MABA; type: functional; conditions: ATCC 10798, 24 h, read-out: MIC100; summary of the method: as §2
# Streptococcus salivarius = assay: Antibacterial activity against Streptococcus salivarius […] incubated for 24 hrs under aerobic condition by MABA; type: functional; conditions: read-out: MIC100
# Summary of the method: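 Resazurin was then added from a 0.08% stock for 1 h. MIC100 was the lowest concentration where the dye stayed blue (pink means growth). Absorbance was also read at 570 and 600 nm.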
# Bacillus subtilis [11] = assay: Antibacterial activity against Bacillus subtilis ATCC 6051 incubated for 24 hrs under aerobic condition by MABA; type: functional; conditions: ATCC 6051, 24 h, read-out: MIC100; summary of the method: as §2
# Bacillus subtilis [12] = assay: Bactericidal activity against Bacillus subtilis ATCC 6051 incubated for 24 hrs under aerobic condition by MABA; type: functional; conditions: ATCC 6051, 24 h
# [13] = system: Mycobacterium tuberculosis; assay: Bactericidal activity against Mycobacterium tuberculosis H37Rv at 2 times MIC measured every 24 hrs up to 12 days by time kill assay relative to control; type: functional
# Summary of the method: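 Mid-log H37Rv (OD 0.5) is diluted to OD 0.25 and exposed at MIC, 2×MIC or 4×MIC. Every 24 h cultures are diluted 10- to 10,000-fold and plated on 7H10/OADC agar. Plates are incubated 15 days at 37 °C before colony counts.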
# [14] = Apparent permeability from basolateral to apical side in human Caco2 cells at 10 uM after 2 hrs by LC-MS/MS analysis; type: ADME, cell-based; conditions: caco-2, 2 h
# [15] = Half life in Balb/c mouse at 3 mg/kg, iv; type: ADME, organism-based; conditions: in vivo
# Summary of the method: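 Single 3 mg/kg IV dose in three BALB/c mice; serum half-life is derived from the concentration–time profile.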
# Mus musculus [16] = assay: AUC (0 to 24 hrs) in Balb/c mouse at 3 mg/kg, iv; type: ADME, organism-based; set-up: time < 24 hr, dose 3 mg/kg, route intravenous; conditions: in vivo
# Summary of the method: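 Single IV dose of 3 mg/kg in BALB/c mice (n = 3). Serum concentration-time data were used to derive t1/2, Cmax and AUC over 0–24 h and to infinity.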
# [17] = AUC (0 to infinity) in Balb/c mouse at 30 mg/kg, po; type: ADME, organism-based; set-up: dose 30 mg/kg, route oral, time infinity; conditions: in vivo
# Summary of the method: (§3)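 Single oral dose of 30 mg/kg in BALB/c mice (n = 6). Serum PK parameters were t1/2, tmax, Cmax and AUC over 0–24 h and to infinity. Oral bioavailability F was calculated against the 3 mg/kg IV dose.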
# [18] = AUC (0 to 24 hrs) in Balb/c mouse serum at 30 mg/kg, po; type: ADME, organism-based; set-up: time < 24 hr, dose 30 mg/kg, route oral; summary of the method: as §3
# [19] = AUC (0 to 24 hrs) in Balb/c mouse lung at 30 mg/kg, po; type: ADME, organism-based; set-up: dose 30 mg/kg, time < 24 hr, route oral; conditions: in vivo
# [20] = Solubility in water at 10 mg after 24 hrs by HPLC analysis; type: physicochemical
# Mus musculus [21] = assay: Toxicity in po dosed Balb/c mouse assessed as effect on health measured for 7 days; type: organism-based; conditions: in vivo, 168 h
# [22] = system: Mycobacterium tuberculosis; assay: Antibacterial activity against Mycobacterium tuberculosis Erdman infected in Balb/c mouse assessed as reduction in bacterial load in lungs at 200 mg/kg, po for 3 weeks starting from 10 days post infection measured on day 21 post infection; type: functional, Erdman = ATCC 35801
# Summary of the method: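 Female BALB/c mice, 7–8 weeks old, are aerosol-infected with Mtb Erdman. From day 10 they receive oral gavage in water for three weeks, in groups of 5. Lungs and spleens are harvested at day 21 post-infection and plated for CFU. Efficacy is the log10 reduction in lung burden versus untreated (vehicle) controls.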
compound,measurement,setting,value
CC[C@]1(C)C[C@@H](OC(=O)CSC(C)(C)CNC(=O)[C@H](N)CC(C)C)[C@]2(C)[C@H](C)CC[C@]3(CC[C@@H](O)[C@H]32)[C@@H](C)[C@@H]1O,MIC,[1],< 6.25 µg/mL
same,IC50,Erythrocyte,> 200 µM
same,t1/2,[2],> 1 h
same,MBC,[3],0.83 µg/mL
same,MIC,[4],6.25 µg/mL
same,MBC,[5],25 µg/mL
same,MBC,Staphylococcus aureus [6],1.56 µg/mL
same,MBC,Staphylococcus aureus [7],> 25 µg/mL
same,MBC,Staphylococcus aureus [8],> 25 µg/mL
same,MBC,Staphylococcus aureus [9],> 25 µg/mL
same,MIC,Staphylococcus aureus [10],> 25 µg/mL
same,MIC,Enterococcus faecalis,6.25 µg/mL
same,MBC,Clostridioides difficile,1.56 µg/mL
same,MBC,Streptococcus pneumoniae,> 25 µg/mL
same,MBC,Klebsiella pneumoniae,25 µg/mL
same,MIC,Acinetobacter baumannii,1.56 µg/mL
same,MIC,Escherichia coli,12.5 µg/mL
same,MIC,Streptococcus salivarius,6.25 µg/mL
same,MIC,Bacillus subtilis [11],25 µg/mL
same,MBC,Bacillus subtilis [12],> 25 µg/mL
same,Activity,[13],100%
same,Papp,[14],18.3 ×10⁻⁶ cm/s
same,half-life,[15],9.98 h
same,AUC,Mus musculus [16],993 ng·h/mL
same,AUC(0-inf),[17],2890 ng·h/mL
same,AUC(0-t) at 24 h,[18],2500 ng·h/mL
same,AUC,[19],66281 ng·h/g
same,solubility,[20],104.7 mg/mL
same,MTD,Mus musculus [21],> 200 mg/kg
same,log(activity),[22],0.47
